Active and inactive are the calls of the source. No cut-off for these calls is given here.
Tests used:
[1] = Cytotoxicity against human HCT-116 cells assessed as cell growth inhibition incubated for 72 hrs by MTS assay; assay type: toxicity, cell-based
How it was run: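 HCT-116 cells (ATCC; split every other day, no more than five generations, mycoplasma-tested) plated at 5 × 10³ cells/well in supplemented McCoy's 5a and grown 24 h at 37 °C, 5% CO₂. Compound added from DMSO (0.5% DMSO final) for 72 h. Cells washed with PBS, MTS reagent added for 2 h at 37 °C, A490 read against A690. GI₅₀ fitted from dose curves of 3 biological replicates.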

HCT-116 [2] = experiment: Cytotoxicity against human HCT-116 cells assessed as reduction in cell viability at 44 nM incubated for 4 hrs by MTS assay; assay type: toxicity, cell-based; conditions: hct-116, 4 h, 0.044 µM
SF3A3 pre-mRNA [3] = experiment: Modulation of splicing in SF3A3 pre-mRNA in human HCT-116 cells assessed as intron 5 retention level at 44 nM incubated for 4 hrs by qRT-PCR analysis; assay type: functional, cell-based; conditions: filed as modulator
SF3B1 pre-mRNA [4] = experiment: Modulation of splicing in SF3B1 pre-mRNA in human HCT-116 cells assessed as intron 13 retention level at 44 nM incubated for 4 hrs by qRT-PCR analysis; assay type: functional, cell-based; conditions: filed as modulator
How it was run: (§1)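 HCT-116 cells in supplemented McCoy's 5a, compound added from DMSO stock to a final 0.5% DMSO, 4 h at a single standardized concentration per analogue. Total RNA isolated and DNase-treated (1 µg). qPCR used 2.5 µM each primer on 5 ng cDNA, 40 cycles. Intron retention was computed by the 2^-CT method relative to GAPDH and expressed versus untreated cells set to 1.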

DNAJB1 pre-mRNA [5] = experiment: Modulation of splicing in DNAJB1 pre-mRNA in human HCT-116 cells assessed as intron 2 retention level at 44 nM incubated for 4 hrs by qRT-PCR analysis; assay type: functional, cell-based; conditions: filed as modulator
SF3A1 pre-mRNA [6] = experiment: Modulation of splicing in SF3A1 pre-mRNA in human HCT-116 cells assessed as intron 6 retention level at 44 nM incubated for 4 hrs by qRT-PCR analysis; assay type: functional, cell-based; conditions: filed as modulator
SF3B2 pre-mRNA [7] = experiment: Modulation of splicing in SF3B2 pre-mRNA in human HCT-116 cells assessed as intron 10 retention level at 44 nM incubated for 4 hrs by qRT-PCR analysis; assay type: functional, cell-based; conditions: filed as modulator; how it was run: as §1
HCT-116 [8] = experiment: Modulation of splicing in PLK-1 pre-mRNA in human HCT-116 cells assessed as effect on exon 3 inclusion at 44 nM incubated for 4 hrs by qRT-PCR analysis; assay type: functional, cell-based; conditions: filed as modulator
AURKA pre-mRNA [9] = experiment: Modulation of splicing in AURKA pre-mRNA in human HCT-116 cells assessed as effect on exon 4 skipping at 44 nM incubated for 4 hrs by qRT-PCR analysis; assay type: functional, cell-based; conditions: filed as modulator
HCT-116 [10] = experiment: Downregulation of SF2 mRNA expression in human HCT-116 cells at 100 to 500 nM incubated for 24 hrs by qRT-PCR analysis; assay type: functional, cell-based; conditions: dose 100-500 nM
How it was run: (§2)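 HCT-116 cells in supplemented McCoy's 5a with 0.5% DMSO, treated 24 h at 100, 250 or 500 nM; untreated cells as control. Total RNA isolated, 1 µg DNase I-treated, reverse transcribed. qPCR on 5 ng cDNA with 2.5 µM each primer, 40 cycles of 95 °C 30 s, 55 °C 60 s, 72 °C 60 s. Splice-event primers for intron retention or exon skipping; SF2 primers measure total expression. 2^-CT method relative to GAPDH, untreated set at 1.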

HCT-116 [11] = experiment: Downregulation of PLK-1 mRNA expression in human HCT-116 cells at 100 to 500 nM incubated for 24 hrs by qRT-PCR analysis; assay type: functional, cell-based; conditions: dose 100-500 nM; how it was run: as §2
HCT-116 [12] = experiment: Cytotoxicity against human HCT-116 cells assessed as reduction in cell viability at 42 nM incubated for 4 hrs by MTS assay; assay type: toxicity, cell-based; conditions: hct-116, 4 h, 0.042 µM
HCT-116 [13] = experiment: Cytotoxicity against human HCT-116 cells assessed as reduction in cell viability at 500 nM incubated for 24 hrs by MTS assay; assay type: toxicity, cell-based; conditions: hct-116, 24 h, 0.5 µM
How it was run: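 HCT-116 cells plated at 5 × 10³ cells/well in supplemented McCoy's 5a and grown 24 h at 37 °C, 5% CO₂. Compound given at 500 nM, the top dose of the 24 h splicing series, in 0.5% DMSO for 24 h. Cells washed with PBS, MTS reagent added for 2 h at 37 °C, A490 read against A690.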

SF3A3 pre-mRNA [14] = experiment: Modulation of splicing in SF3A3 pre-mRNA in human HCT-116 cells assessed as intron 5 retention level at 42 nM incubated for 4 hrs by qRT-PCR analysis; assay type: functional, cell-based; conditions: filed as modulator
SF3B1 pre-mRNA [15] = experiment: Modulation of splicing in SF3B1 pre-mRNA in human HCT-116 cells assessed as intron 13 retention level at 42 nM incubated for 4 hrs by qRT-PCR analysis; assay type: functional, cell-based; conditions: filed as modulator; how it was run: as §1
DNAJB1 pre-mRNA [16] = experiment: Modulation of splicing in DNAJB1 pre-mRNA in human HCT-116 cells assessed as intron 2 retention level at 42 nM incubated for 4 hrs by qRT-PCR analysis; assay type: functional, cell-based; conditions: filed as modulator
SF3A1 pre-mRNA [17] = experiment: Modulation of splicing in SF3A1 pre-mRNA in human HCT-116 cells assessed as intron 6 retention level at 42 nM incubated for 4 hrs by qRT-PCR analysis; assay type: functional, cell-based; conditions: filed as modulator
SF3B2 pre-mRNA [18] = experiment: Modulation of splicing in SF3B2 pre-mRNA in human HCT-116 cells assessed as intron 10 retention level at 42 nM incubated for 4 hrs by qRT-PCR analysis; assay type: functional, cell-based; conditions: filed as modulator; how it was run: as §1
AURKA pre-mRNA [19] = experiment: Modulation of splicing in AURKA pre-mRNA in human HCT-116 cells assessed as effect on exon 4 skipping at 42 nM incubated for 4 hrs by qRT-PCR analysis; assay type: functional, cell-based; conditions: filed as modulator
DNAJB1 pre-mRNA [20] = experiment: Modulation of splicing in DNAJB1 pre-mRNA in human HCT-116 cells assessed as reduction in intron 2 retention level at 100 to 500 nM incubated for 24 hrs by qRT-PCR analysis; assay type: functional, cell-based; conditions: filed as modulator, dose 100-500 nM; how it was run: as §2
SF3B2 pre-mRNA [21] = experiment: Modulation of splicing in SF3B2 pre-mRNA in human HCT-116 cells assessed as increase in intron 10 retention level incubated for 24 hrs by qRT-PCR analysis; assay type: functional, cell-based; conditions: filed as modulator, dose 100-500 nM
How it was run: (§3)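 HCT-116 cells in supplemented McCoy's 5a with 0.5% final DMSO were treated for 24 h at 100, 250 or 500 nM. Total RNA isolated and DNase-treated (1 µg). qPCR used 2.5 µM each primer on 5 ng cDNA, 40 cycles. Intron retention was computed by the 2^-CT method relative to GAPDH and expressed versus untreated cells set to 1.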

SF3B1 pre-mRNA [22] = experiment: Modulation of splicing in SF3B1 pre-mRNA in human HCT-116 cells assessed as increase in intron 13 retention level incubated for 24 hrs by qRT-PCR analysis; assay type: functional, cell-based; conditions: filed as modulator, dose 100-500 nM; how it was run: as §3

For CC[C@H](OC)[C@@H](C)[C@H]1O[C@@H]1[C@H](O)[C@H](C)/C=C/C=C(\C)[C@@H]1OC(=O)C[C@H](O)CC[C@@](C)(O)[C@@H](OC(C)=O)/C=C/[C@H]1C, the GI50 at 72 h [1] was 41300 nM.
In the case of CC[C@H](OC)[C@@H](C)[C@H]1O[C@@H]1[C@H](O)[C@H](C)/C=C/C=C(\C)[C@H]1OC(=O)C[C@@H](O)CC[C@@](C)(O)[C@@H](OC(C)=O)/C=C/[C@@H]1C, the GI50 at 72 h [1] is reported as 2.7 nM, the Activity (HCT-116 [2]) is reported as “Non-Toxic” and the Activity (SF3A3 pre-mRNA [3]) is reported as less than 3. The Activity (SF3B1 pre-mRNA [4]) was less than 3, the Activity (DNAJB1 pre-mRNA [5]) was greater than 3 and the Activity (SF3A1 pre-mRNA [6]) was greater than 3. For the same molecule, the Activity (SF3B2 pre-mRNA [7]) was greater than 3, the Activity (HCT-116 [8]) was “Active” and the Activity (AURKA pre-mRNA [9]) was “Active”.
With CC[C@H](OC)[C@@H](C)[C@H]1O[C@@H]1[C@@H](O)[C@H](C)/C=C/C=C(\C)[C@H]1OC(=O)C[C@H](O)CC[C@@](C)(O)[C@@H](OC(C)=O)/C=C/[C@@H]1C the Activity (HCT-116 [10]) was “inactive”, the Activity (HCT-116 [11]) was “inactive” and the GI50 at 72 h [1] was 2.2 nM. The Activity (HCT-116 [12]) was “Non-Toxic”, the Activity (HCT-116 [13]) was “Non-Toxic” and the Activity (SF3A3 pre-mRNA [14]) was less than 3. It also gave an Activity (SF3B1 pre-mRNA [15]) of less than 3, an Activity (DNAJB1 pre-mRNA [16]) greater than 3 and an Activity (SF3A1 pre-mRNA [17]) greater than 3. The Activity (SF3B2 pre-mRNA [18]) was greater than 3, the Activity (AURKA pre-mRNA [19]) was “Active” and the Activity (DNAJB1 pre-mRNA [20]) was “Active”. The Activity (SF3B2 pre-mRNA [21]) was “Dose-Dependent Effect” and the Activity (SF3B1 pre-mRNA [22]) was “Dose-Dependent Effect”.
